Measurements collected from several papers.
Compare with care: the assays were run in different laboratories.

`COc1nc(-c2cc(C)c(N[C@@H](C)c3c(F)cc(F)cc3F)nn2)ccc1-n1cnc(C)c1` gave an MRT(0-t) of 5.24 h (male CD-1 mouse, plasma; oral, 5 mg/kg, single dose).
The MRT(0-inf) of `CCc1cc(OC)c2nccc(N3CCc4c(cc(Cn5ccnc5)cc4-c4cn(C)nc4C(F)(F)F)C3=O)c2c1` is reported as 0.7 h (male CD-1 mouse, plasma; intravenous, 3 mg/kg).
`c1ccc(-c2nc(N3CCC(c4ccccn4)C3)c3ccccc3n2)nc1` (stereo not shown) gave an MRT(0-inf) of 5.7 h (female BALB/c mouse, plasma; oral, 50 mg/kg).
The MRT(0-inf) of `Cc1ccc2cncc(N3CCc4c(cc(Cn5ccnc5)cc4-c4cn(C)nc4C(F)(F)F)C3=O)c2c1` is reported as 3.5 h (male CD-1 mouse, plasma; oral, 50 mg/kg).
With `Cc1cc(NC(=O)c2cccc3cc(-c4cccc5[nH]nc(N)c45)ccc23)ccc1F` the MRT(0-inf) was 3.74 h (male CD-1 mouse, brain; oral, 10 mg/kg).
For `COc1nc(-c2cc(C)c(N[C@@H](C)c3cc(F)cc(F)c3)nn2)ccc1-n1cnc(C)c1`, the MRT(0-t) was 3.3 h (male CD-1 mouse, plasma; intravenous, 1 mg/kg, single dose).
The MRT of `COc1ccc2cc(CCC[18F])ccc2c1` is reported as 0.698 h (male BALB/c mouse, plasma; intravenous).
`CCc1cc(C(=O)NC)c2nccc(N3CCc4c(cc(Cn5ccnc5)cc4-c4cn(C)nc4C(F)(F)F)C3=O)c2c1` gave an MRT(0-inf) of 0.5 h (male CD-1 mouse, plasma; intravenous, 3 mg/kg).
With `CC(C)(Nc1nc(-c2ccccn2)nc2ccccc12)c1ccccn1` the MRT(0-t) was 1.2 h (female BALB/c mouse, plasma; intravenous, 1 mg/kg).
With `COc1cc(C2Oc3cc([C@H]4Oc5cc(O)cc(O)c5C(=O)[C@@H]4O)ccc3OC2CO)ccc1O` (stereo partly shown) the MRT(0-inf) was 0.103 h (male CD-1 mouse, plasma; intravenous, 2 mg/kg).
